# Source: ChEMBL document CHEMBL1141595, “1-(2-Phenoxyphenyl)methanamines: SAR for dual serotonin/noradrenaline reuptake inhibition, metabolic stability and hERG affinity” (Bioorg Med Chem Lett, 2008)
# Assays:
# [1] = Membrane permeability by PAMPA assay; format: ADME
# [2] = target: Sodium-dependent serotonin transporter (Homo sapiens, UniProt P31645); assay: Inhibition of [3H]5HT uptake at human 5HT transporter expressed in HEK293 cells; format: cell-based
# Summary of the method: (§1)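 HEK293 cells each expressing one human amine transporter, 7500 cells/well, preincubated 5 min at 25 °C with compound or DMSO vehicle. Uptake was started with tritiated substrate: 5-HT 50 nM (5 min), NA 200 nM (15 min), DA 200 nM (5 min), shaken at 25 °C. Stopped by ice-cold wash and filtration, then scintillation counting.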
# [3] = target: Sodium-dependent dopamine transporter (Homo sapiens, UniProt Q01959); assay: Inhibition of [3H]dopamine uptake at human dopamine transporter expressed in HEK293 cells; format: cell-based; summary of the method: as §1
# [4] = Metabolic stability assessed as intrinsic clearance in human liver microsomes; format: ADME, Microsome
# [5] = target: Sodium-dependent noradrenaline transporter (Homo sapiens, UniProt P23975); assay: Inhibition of [3H]NA uptake at human NA transporter expressed in HEK293 cells; format: cell-based; summary of the method: as §1
# [6] = target: Voltage-gated inwardly rectifying potassium channel KCNH2 (Homo sapiens, UniProt Q12809); assay: Binding affinity to human ERG
# Voltage-gated inwardly rectifying potassium channel KCNH2, sequence (Q12809 whole entry): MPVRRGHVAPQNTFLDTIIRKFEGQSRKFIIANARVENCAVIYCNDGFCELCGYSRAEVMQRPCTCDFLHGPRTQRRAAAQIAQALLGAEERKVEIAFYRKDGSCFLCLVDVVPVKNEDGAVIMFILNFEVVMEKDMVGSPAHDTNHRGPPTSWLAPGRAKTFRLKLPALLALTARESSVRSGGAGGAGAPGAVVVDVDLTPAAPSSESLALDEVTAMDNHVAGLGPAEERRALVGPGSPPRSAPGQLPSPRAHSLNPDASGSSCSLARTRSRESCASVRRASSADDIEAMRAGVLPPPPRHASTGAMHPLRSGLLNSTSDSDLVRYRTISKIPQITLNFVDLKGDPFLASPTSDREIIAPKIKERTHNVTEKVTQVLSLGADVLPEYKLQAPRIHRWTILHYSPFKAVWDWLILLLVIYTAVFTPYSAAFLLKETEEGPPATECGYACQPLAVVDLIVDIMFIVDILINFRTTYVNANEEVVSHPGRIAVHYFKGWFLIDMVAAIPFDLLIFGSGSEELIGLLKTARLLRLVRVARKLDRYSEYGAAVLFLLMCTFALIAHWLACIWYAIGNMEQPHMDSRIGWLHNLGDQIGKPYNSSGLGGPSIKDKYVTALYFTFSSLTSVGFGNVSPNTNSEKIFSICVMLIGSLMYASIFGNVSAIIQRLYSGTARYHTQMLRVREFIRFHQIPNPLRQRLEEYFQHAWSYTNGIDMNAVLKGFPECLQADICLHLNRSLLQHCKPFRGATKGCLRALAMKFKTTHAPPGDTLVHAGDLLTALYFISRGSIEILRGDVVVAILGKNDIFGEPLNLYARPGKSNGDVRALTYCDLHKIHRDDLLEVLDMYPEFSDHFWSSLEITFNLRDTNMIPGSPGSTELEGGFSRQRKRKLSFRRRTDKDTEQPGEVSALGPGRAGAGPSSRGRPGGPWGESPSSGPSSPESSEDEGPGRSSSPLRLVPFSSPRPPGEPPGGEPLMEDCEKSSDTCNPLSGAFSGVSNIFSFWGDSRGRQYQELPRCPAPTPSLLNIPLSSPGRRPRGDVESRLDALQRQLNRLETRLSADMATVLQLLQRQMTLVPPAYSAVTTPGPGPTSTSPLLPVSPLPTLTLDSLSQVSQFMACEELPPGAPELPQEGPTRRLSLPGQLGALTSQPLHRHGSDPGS
# Sodium-dependent dopamine transporter, sequence (Q01959 whole entry): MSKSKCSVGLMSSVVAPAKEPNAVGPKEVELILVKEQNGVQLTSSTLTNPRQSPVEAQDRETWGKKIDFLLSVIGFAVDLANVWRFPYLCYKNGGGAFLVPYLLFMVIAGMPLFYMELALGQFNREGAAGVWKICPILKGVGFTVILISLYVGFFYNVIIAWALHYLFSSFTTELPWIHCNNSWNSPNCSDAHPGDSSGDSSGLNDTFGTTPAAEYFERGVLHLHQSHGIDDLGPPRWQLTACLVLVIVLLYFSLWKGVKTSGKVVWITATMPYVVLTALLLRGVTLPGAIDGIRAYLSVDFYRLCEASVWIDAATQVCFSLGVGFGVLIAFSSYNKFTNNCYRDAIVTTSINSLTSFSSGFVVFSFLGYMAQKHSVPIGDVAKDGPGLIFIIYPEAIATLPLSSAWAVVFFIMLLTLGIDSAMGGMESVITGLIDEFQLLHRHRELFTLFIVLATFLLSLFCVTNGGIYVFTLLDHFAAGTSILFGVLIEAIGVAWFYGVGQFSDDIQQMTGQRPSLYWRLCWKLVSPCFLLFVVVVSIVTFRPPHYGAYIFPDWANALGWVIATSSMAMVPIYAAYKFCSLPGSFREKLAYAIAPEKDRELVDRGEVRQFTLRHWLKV
# Sodium-dependent noradrenaline transporter, sequence (P23975 whole entry): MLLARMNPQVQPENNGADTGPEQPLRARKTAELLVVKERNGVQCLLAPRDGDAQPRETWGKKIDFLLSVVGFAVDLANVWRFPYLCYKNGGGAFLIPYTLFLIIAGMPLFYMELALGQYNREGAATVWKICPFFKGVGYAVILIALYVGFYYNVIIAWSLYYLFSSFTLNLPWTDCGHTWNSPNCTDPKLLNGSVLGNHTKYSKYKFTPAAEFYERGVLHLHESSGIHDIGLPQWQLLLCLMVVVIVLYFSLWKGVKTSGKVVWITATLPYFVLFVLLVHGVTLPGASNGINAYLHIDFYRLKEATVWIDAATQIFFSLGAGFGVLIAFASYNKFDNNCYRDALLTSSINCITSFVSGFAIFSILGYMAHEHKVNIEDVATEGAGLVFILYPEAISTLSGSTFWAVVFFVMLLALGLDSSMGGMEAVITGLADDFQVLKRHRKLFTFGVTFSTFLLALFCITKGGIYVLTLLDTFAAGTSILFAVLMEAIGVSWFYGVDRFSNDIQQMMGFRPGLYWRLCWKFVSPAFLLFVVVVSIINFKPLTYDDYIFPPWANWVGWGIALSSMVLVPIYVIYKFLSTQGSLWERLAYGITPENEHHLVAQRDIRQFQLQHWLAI
# Sodium-dependent serotonin transporter, sequence (P31645 whole entry): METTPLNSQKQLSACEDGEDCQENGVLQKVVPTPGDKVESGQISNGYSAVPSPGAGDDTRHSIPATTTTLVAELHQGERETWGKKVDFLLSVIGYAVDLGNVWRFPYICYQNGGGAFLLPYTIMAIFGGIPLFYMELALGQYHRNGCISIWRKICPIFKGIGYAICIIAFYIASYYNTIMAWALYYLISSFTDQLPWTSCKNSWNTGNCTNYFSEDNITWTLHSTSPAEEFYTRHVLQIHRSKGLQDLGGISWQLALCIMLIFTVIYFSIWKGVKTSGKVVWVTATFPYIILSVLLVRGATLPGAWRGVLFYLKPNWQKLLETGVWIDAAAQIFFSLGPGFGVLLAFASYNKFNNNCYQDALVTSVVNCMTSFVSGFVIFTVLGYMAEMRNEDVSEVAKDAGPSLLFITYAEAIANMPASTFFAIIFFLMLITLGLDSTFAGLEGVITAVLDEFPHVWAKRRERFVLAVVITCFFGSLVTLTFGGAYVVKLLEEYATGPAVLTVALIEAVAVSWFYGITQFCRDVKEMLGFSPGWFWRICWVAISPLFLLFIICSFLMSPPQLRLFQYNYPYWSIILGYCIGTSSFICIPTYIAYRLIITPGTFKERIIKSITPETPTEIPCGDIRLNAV
Compound,Papp [1],IC50 [2],IC50 [3],microsomal CLint [4],IC50 [5],Ki [6]
CNCc1cc(C(=O)N(C)C)ccc1Oc1ccc(Cl)cc1OC,15 ×10⁻⁶ cm/s,8 nM,> 40000 nM,15 µL/min/mg,32 nM,–
CNCc1cc(C#N)ccc1Oc1ccc(Cl)cc1Cl,–,28 nM,3010 nM,–,> 400 nM,2210 nM
CNCc1ccccc1Oc1ccc(Cl)cc1Cl,–,56 nM,506 nM,–,42 nM,–
CNCc1cc(NS(C)(=O)=O)ccc1Oc1ccc(Cl)cc1C,2.2 ×10⁻⁶ cm/s,16 nM,320 nM,8 µL/min/mg,25 nM,7250 nM
CNCc1cc(N2CCCS2(=O)=O)ccc1Oc1ccc(Cl)cc1C,2.7 ×10⁻⁶ cm/s,10 nM,47 nM,11 µL/min/mg,11 nM,1590 nM
CNCc1cc(C(N)=O)ccc1Oc1ccc(Cl)cc1C,–,7 nM,2820 nM,8 µL/min/mg,46 nM,–
CNCc1cc(C(=O)NC)ccc1Oc1ccc(Cl)cc1OC,14 ×10⁻⁶ cm/s,13 nM,15700 nM,8 µL/min/mg,78 nM,> 7500 nM
CNCc1cc(N2CCCS2(=O)=O)ccc1Oc1ccc(Cl)cc1Cl,–,12 nM,138 nM,12 µL/min/mg,17 nM,–
CN(C)Cc1ccccc1Oc1ccc(Cl)cc1,–,18 nM,124 nM,–,256 nM,–
CNCc1ccccc1Oc1ccc(Cl)cc1C,–,18 nM,421 nM,20 µL/min/mg,22 nM,–
CNCc1cc(C#N)ccc1Oc1ccc(Cl)cc1OC,–,5 nM,> 40000 nM,–,> 400 nM,–
CN(C)Cc1ccccc1Oc1cccc(Cl)c1,–,238 nM,194 nM,–,82 nM,–
CNCc1ccccc1Oc1ccc(Cl)cc1OC,–,13 nM,19600 nM,9 µL/min/mg,78 nM,4380 nM
CNCc1cc(C(=O)N(C)C)ccc1Oc1ccc(Cl)cc1Cl,14 ×10⁻⁶ cm/s,11 nM,275 nM,13 µL/min/mg,33 nM,–
CNCc1ccccc1Oc1ccc(OC)cc1Cl,–,22 nM,5950 nM,–,157 nM,–
CNCc1cc(C(=O)NC)ccc1Oc1ccc(Cl)cc1C,–,14 nM,387 nM,9 µL/min/mg,26 nM,–
CN(C)Cc1ccccc1Oc1ccc(F)cc1Cl,–,32 nM,2130 nM,219 µL/min/mg,46 nM,–
CNCc1ccccc1Oc1ccc(F)cc1Cl,–,–,6510 nM,–,300 nM,–
CN(C)Cc1ccccc1Oc1ccccc1,–,660 nM,–,–,70 nM,–
CNCc1ccccc1Oc1ccc(Cl)cc1F,–,73 nM,–,22 µL/min/mg,429 nM,5930 nM
CN(C)Cc1ccccc1Oc1ccc(Cl)cc1Cl,–,4 nM,195 nM,223 µL/min/mg,11 nM,–
CNCc1cc(C(N)=O)ccc1Oc1ccc(Cl)cc1OC,11 ×10⁻⁶ cm/s,12 nM,21000 nM,8 µL/min/mg,62 nM,> 7500 nM
CN(C)Cc1ccccc1Oc1ccccc1Cl,–,282 nM,2730 nM,186 µL/min/mg,15 nM,–
CNCc1cc(C(=O)NC)ccc1Oc1ccc(Cl)cc1Cl,–,13 nM,800 nM,9 µL/min/mg,38 nM,1760 nM
Cc1cccc(CN(C2CCOCC2)[C@H]2CCNC2)c1C,–,–,–,< 7 µL/min/mg,–,–
CNCc1cc(C(=O)N(C)C)ccc1Oc1ccc(Cl)cc1C,19 ×10⁻⁶ cm/s,17 nM,172 nM,9 µL/min/mg,17 nM,3750 nM
CN(C)Cc1ccccc1Oc1ccc(Cl)cc1F,–,6 nM,421 nM,–,21 nM,–
CNCc1cc(C(N)=O)ccc1Oc1ccc(Cl)cc1Cl,10 ×10⁻⁶ cm/s,37 nM,1210 nM,8 µL/min/mg,84 nM,–
COc1cc(Cl)ccc1Oc1ccccc1CN(C)C,–,6 nM,3780 nM,45 µL/min/mg,14 nM,> 7500 nM
